Reference: ChEMBL document CHEMBL3621126, “Difluoromethyl ketones: Potent inhibitors of wild type and carbamate-insensitive G119S mutant Anopheles gambiae acetylcholinesterase” (Bioorg Med Chem Lett, 2015)
Converted amounts (≈) assume the structure as drawn.

Biological target: T1, Acetylcholinesterase (Anopheles gambiae, UniProt Q869C3)
Experiment: Inhibition of recombinant Anopheles gambiae wild type AChE after 60 mins by Ellman assay
Conditions: not given

T1 sequence (Q869C3 whole entry): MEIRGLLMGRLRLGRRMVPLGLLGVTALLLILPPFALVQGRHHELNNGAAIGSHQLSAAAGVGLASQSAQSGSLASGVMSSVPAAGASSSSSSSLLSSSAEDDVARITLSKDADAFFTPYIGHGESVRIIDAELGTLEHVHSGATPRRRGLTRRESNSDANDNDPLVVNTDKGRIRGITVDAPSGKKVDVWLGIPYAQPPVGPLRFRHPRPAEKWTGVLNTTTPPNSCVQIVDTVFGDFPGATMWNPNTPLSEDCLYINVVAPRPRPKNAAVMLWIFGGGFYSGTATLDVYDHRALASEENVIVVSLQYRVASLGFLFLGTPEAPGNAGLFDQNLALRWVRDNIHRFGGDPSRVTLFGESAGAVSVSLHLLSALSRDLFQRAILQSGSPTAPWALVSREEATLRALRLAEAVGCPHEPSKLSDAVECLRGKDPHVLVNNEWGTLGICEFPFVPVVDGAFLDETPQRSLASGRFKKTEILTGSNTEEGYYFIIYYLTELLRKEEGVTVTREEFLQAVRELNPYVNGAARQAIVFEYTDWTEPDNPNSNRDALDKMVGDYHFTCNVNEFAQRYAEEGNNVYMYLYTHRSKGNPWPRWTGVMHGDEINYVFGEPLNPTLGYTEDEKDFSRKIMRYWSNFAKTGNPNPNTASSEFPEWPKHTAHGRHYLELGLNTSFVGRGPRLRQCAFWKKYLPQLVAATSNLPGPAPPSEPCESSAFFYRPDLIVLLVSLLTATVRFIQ

`CCC(C)n1cc(C(=O)C(F)(F)F)cn1` (stereo not drawn) and `CCCC(C)n1cc(C(=O)C(F)(F)F)cn1` (stereo not drawn) are within 1.5-fold of each other in IC50: 0.00229 µM for the first, 0.00206 µM for the second.

First: CNC(=O)Oc1ccccc1OC(C)C [PROPOXUR]
Second: CC(C)n1cc(C(=O)C(F)F)cn1
The IC50 of the first is 9.9-fold lower: 0.0436 µM for the first, 0.43 µM for the second. The first is the more potent here.

Going from `O=C(c1cnn(C2CCCC2)c1)C(F)(F)F` to `CC(C)Cn1cc(C(=O)C(F)F)cn1`, the IC50 rises from 0.00154 µM to 3.95 µM (2600-fold). The first is the more potent here.

Going from `CC(C)n1cc(C(=O)CF)cn1` to `CCC(CC)n1cc(C(=O)CF)cn1`, the IC50 falls from over 10 µM to 0.337 µM. The second is the more potent here.

Compared with `CCC(CC)n1cc(C(=O)C(F)F)cn1`, `CCCC(C)n1cc(C(=O)C(F)F)cn1` (stereo not drawn) is 24-fold higher in IC50: 0.00122 µM for the first, 0.0291 µM for the second.

Biological target: Acetylcholinesterase (Anopheles gambiae) (UniProt Q869C3)
Sequence (Q869C3 39-737 limits assumed): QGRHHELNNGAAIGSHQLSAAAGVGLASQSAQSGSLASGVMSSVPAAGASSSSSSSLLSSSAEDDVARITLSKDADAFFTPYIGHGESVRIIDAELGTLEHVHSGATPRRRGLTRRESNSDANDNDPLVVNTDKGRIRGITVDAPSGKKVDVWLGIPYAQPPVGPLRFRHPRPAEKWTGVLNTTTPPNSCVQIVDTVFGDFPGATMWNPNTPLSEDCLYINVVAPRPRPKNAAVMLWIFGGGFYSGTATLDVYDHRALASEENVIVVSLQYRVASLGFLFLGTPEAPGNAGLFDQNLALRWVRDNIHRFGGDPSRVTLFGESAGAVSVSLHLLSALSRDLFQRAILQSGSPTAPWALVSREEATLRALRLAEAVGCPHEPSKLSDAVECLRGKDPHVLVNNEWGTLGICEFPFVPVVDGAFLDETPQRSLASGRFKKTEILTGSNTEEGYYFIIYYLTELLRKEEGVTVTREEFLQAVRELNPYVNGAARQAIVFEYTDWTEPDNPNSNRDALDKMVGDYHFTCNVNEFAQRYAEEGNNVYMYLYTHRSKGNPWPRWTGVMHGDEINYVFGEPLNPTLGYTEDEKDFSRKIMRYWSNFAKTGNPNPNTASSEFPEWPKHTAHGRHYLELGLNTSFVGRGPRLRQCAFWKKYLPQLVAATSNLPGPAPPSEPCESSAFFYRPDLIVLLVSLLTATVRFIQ
Experiment: Inhibition of recombinant Anopheles gambiae wild type AChE by Ellman assay
Conditions: TDE = time-dependent effect
Procedure, shortened: (§1)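 Modified Ellman assay in microtiter plates with recombinant enzymes (human AChE, wild-type or G119S Anopheles gambiae AChE). Inhibitor preincubated 10 or 60 min at 23 ± 1°C, pH 7.7, 0.1% (v/v) DMSO, before adding substrate. Ten inhibitor concentrations were run alongside inhibitor-free control wells. IC50 was taken from sigmoidal plots of residual activity (v/v0) vs [I].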

With `CCC(C)n1cc(C(=O)C(F)(F)F)cn1` (stereo not drawn) the inhibition was “tde”.
For `CCCC(C)n1cc(C(=O)C(F)(F)F)cn1` (stereo not drawn), the inhibition was “tde”.
For `O=C(c1cnn(C2CCCC2)c1)C(F)(F)F`, the inhibition was “tde”.

Biological target: T2, Acetylcholinesterase (Homo sapiens, UniProt P22303)
T2 sequence (P22303 whole entry): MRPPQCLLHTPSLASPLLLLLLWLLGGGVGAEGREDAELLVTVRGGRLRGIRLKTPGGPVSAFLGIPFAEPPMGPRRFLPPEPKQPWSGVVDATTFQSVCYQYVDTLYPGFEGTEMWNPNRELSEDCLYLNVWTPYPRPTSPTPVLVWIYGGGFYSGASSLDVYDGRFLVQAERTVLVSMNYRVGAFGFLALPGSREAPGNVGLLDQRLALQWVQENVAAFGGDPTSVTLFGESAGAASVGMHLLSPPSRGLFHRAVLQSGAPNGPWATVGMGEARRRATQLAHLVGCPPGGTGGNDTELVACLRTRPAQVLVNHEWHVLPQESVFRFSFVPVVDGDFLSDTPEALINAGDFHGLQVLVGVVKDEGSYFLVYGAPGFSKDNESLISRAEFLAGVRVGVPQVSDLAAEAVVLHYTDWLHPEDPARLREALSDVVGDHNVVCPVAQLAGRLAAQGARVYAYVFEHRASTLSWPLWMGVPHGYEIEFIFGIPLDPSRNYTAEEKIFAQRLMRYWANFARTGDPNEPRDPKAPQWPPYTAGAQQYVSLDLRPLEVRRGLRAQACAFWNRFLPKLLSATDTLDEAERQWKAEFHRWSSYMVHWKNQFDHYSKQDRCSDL
Experiment: Inhibition of recombinant human AChE after 60 mins by Ellman assay
Conditions: not given

`CCC(C)n1cc(C(=O)C(F)(F)F)cn1` (stereo not drawn) and `CCCC(C)n1cc(C(=O)C(F)(F)F)cn1` (stereo not drawn) are within 1.5-fold of each other in IC50: 0.00884 µM for the first, 0.00837 µM for the second.

`CNC(=O)Oc1ccccc1OC(C)C` [PROPOXUR] and `CC(C)n1cc(C(=O)C(F)F)cn1` are within 1.5-fold of each other in IC50: 0.59 µM for the first, 0.869 µM for the second.

Going from `O=C(c1cnn(C2CCCC2)c1)C(F)(F)F` to `CC(C)Cn1cc(C(=O)C(F)F)cn1`, the IC50 rises from 0.00611 µM to 11 µM (1800-fold). The first is the more potent here.

First: CC(C)n1cc(C(=O)CF)cn1
Second: CCC(CC)n1cc(C(=O)CF)cn1
The IC50 of the first is higher: over 10 µM for the first, 5.19 µM for the second. The second is the more potent here.

First: CCC(CC)n1cc(C(=O)C(F)F)cn1
Second: CCCC(C)n1cc(C(=O)C(F)F)cn1 (stereo not drawn)
The IC50 of the first is 4.5-fold lower: 0.0352 µM for the first, 0.158 µM for the second. The first is the more potent here.

Biological target: Acetylcholinesterase (Electrophorus electricus, UniProt O42275)
Sequence (O42275 whole entry): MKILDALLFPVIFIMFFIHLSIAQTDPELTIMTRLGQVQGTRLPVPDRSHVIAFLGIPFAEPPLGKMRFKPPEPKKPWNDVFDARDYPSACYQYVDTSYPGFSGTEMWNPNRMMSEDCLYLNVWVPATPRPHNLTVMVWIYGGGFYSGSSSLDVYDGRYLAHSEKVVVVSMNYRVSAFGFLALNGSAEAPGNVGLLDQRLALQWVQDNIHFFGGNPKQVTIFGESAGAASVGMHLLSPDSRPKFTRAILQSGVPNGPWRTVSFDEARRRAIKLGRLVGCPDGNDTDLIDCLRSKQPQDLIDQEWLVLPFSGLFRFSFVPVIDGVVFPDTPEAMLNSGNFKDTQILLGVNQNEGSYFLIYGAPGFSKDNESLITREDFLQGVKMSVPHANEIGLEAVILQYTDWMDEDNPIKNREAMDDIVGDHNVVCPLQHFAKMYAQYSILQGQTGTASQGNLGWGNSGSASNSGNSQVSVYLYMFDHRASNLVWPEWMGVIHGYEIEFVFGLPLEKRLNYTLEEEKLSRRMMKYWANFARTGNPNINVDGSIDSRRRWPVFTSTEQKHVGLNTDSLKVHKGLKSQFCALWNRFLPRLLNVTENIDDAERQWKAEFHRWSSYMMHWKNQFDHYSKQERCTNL
Experiment: Inhibition of electric eel AChE
Conditions: not given

`CC(=O)C(F)(F)CCC(C)(C)C` gave a Ki of 0.0016 µM.

Test system: not listed separately
Experiment: Inhibition of recombinant Anopheles gambiae AChE G119S mutant after 60 mins by Ellman assay
Conditions: not given

`CCC(C)n1cc(C(=O)C(F)(F)F)cn1` (stereo not drawn) and `CCCC(C)n1cc(C(=O)C(F)(F)F)cn1` (stereo not drawn) are within 1.5-fold of each other in IC50: 2.34 µM for the first, 2 µM for the second.

Compared with `CNC(=O)Oc1ccccc1OC(C)C` [PROPOXUR], `CC(C)n1cc(C(=O)C(F)F)cn1` is lower in IC50: over 10 µM for the first, 8.38 µM for the second. The second is the more potent here.

Going from `O=C(c1cnn(C2CCCC2)c1)C(F)(F)F` to `CC(C)Cn1cc(C(=O)C(F)F)cn1`, the IC50 rises from 3.52 µM to over 10 µM.

First: CC(C)n1cc(C(=O)CF)cn1
Second: CCC(CC)n1cc(C(=O)CF)cn1
The IC50 of the first is higher: over 10 µM for the first, 3 µM for the second. The second is the more potent here.

Compared with `CCC(CC)n1cc(C(=O)C(F)F)cn1`, `CCCC(C)n1cc(C(=O)C(F)F)cn1` (stereo not drawn) is 2.4-fold higher in IC50: 0.125 µM for the first, 0.297 µM for the second.

Test system: Anopheles gambiae
Experiment: Insecticidal activity against Anopheles gambiae G3 assessed as torsal contact toxicity by measuring mortality at 1000 ug/mL after 24 hrs by filter paper based method
Assay type: functional
Conditions: G3, 24 h
Procedure, shortened: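 Adult susceptible G3 An. gambiae were tested by the WHO treated-paper tarsal contact protocol. Papers were treated with ethanolic compound solutions at 1000 µg/mL and dried overnight. Mosquitoes were exposed 1 h and mortality recorded after 24 h.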

Going from `CCC(C)n1cc(C(=O)C(F)(F)F)cn1` (stereo not drawn) to `CCCC(C)n1cc(C(=O)C(F)(F)F)cn1` (stereo not drawn), the mortality at 1000 µg/mL falls from 30% to 0%.

Compared with `CNC(=O)Oc1ccccc1OC(C)C` [PROPOXUR], `CC(C)(C)c1cccc(C(=O)C(F)F)c1` is lower in mortality at 1000 µg/mL: 39% for the first, 20% for the second.

First: O=C(c1cnn(C2CCCC2)c1)C(F)(F)F
Second: CC(C)n1cc(C(=O)C(F)F)cn1
The mortality at 1000 µg/mL of the first is lower: 40% for the first, 50% for the second.

`CC(C)n1cc(C(=O)CF)cn1` and `CCC(CC)n1cc(C(=O)CF)cn1` are the same in mortality at 1000 µg/mL: 85% for the first, 85% for the second.

Going from `CC(C)(C)c1cccc(C(=O)CF)c1` to `CCC(CC)n1cc(C(=O)C(F)F)cn1`, the mortality at 1000 µg/mL falls from 50% to 0%.

In the case of `CCCC(C)n1cc(C(=O)C(F)F)cn1` (stereo not drawn), the mortality at 1000 µg/mL is reported as 0%.

Test system: not listed separately
Experiment: Inhibition of Anopheles gambiae AChE G119S mutant after 10 mins by Ellman assay
Conditions: not given

Going from `CCC(C)n1cc(C(=O)C(F)(F)F)cn1` (stereo not drawn) to `CCCC(C)n1cc(C(=O)C(F)(F)F)cn1` (stereo not drawn), the IC50 rises from 8.18 µM to 19.9 µM (2.4-fold). The first is the more potent here.

`CNC(=O)Oc1ccccc1OC(C)C` [PROPOXUR] and `CC(C)(C)c1cccc(C(=O)CF)c1` cannot be ordered by IC50: over 10 µM for the first, over 10 µM for the second.

Compared with `O=C(c1cnn(C2CCCC2)c1)C(F)(F)F`, `CC(C)n1cc(C(=O)C(F)F)cn1` is lower in IC50: over 10 µM for the first, 8.29 µM for the second.

First: CC(C)n1cc(C(=O)CF)cn1
Second: CCC(CC)n1cc(C(=O)CF)cn1
The IC50 of the first is higher: over 10 µM for the first, 2.99 µM for the second.

`CCC(CC)n1cc(C(=O)C(F)F)cn1` and `CCCC(C)n1cc(C(=O)C(F)F)cn1` (stereo not drawn) are within 1.5-fold of each other in IC50: 0.68 µM for the first, 0.797 µM for the second.

Molecule `CC(C)Cn1cc(C(=O)C(F)F)cn1` has an IC50 of over 10 µM.

Test system: not listed separately
Experiment: Inhibition of recombinant Anopheles gambiae AChE G119S mutant after 1380 mins by Ellman assay
Conditions: not given
Procedure, shortened: (§2)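 Recombinant G119S mutant An. gambiae AChE; modified Ellman assay in microtiter plates at 23 ± 1°C, pH 7.7, 0.1% (v/v) DMSO. Enzyme preincubated with inhibitor over a range of concentrations before substrate added; inhibitor-free controls flank 10 concentrations, right-hand control used for residual activity (v/v0). IC50 taken from sigmoidal plots of v/v0 versus [I].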

`CCC(CC)n1cc(C(=O)C(F)F)cn1` gave an IC50 of 0.0251 µM.

Test system: Anopheles gambiae
Experiment: Insecticidal activity against Anopheles gambiae G3 assessed as mortality after 24 hrs
Assay type: functional
Conditions: not given

For `CNC(=O)Oc1ccccc1OC(C)C` [PROPOXUR], the LD50 was 0.2 ng.

Test system: not listed separately
Experiment: Inhibition of recombinant Anopheles gambiae AChE G119S mutant after 330 mins by Ellman assay
Conditions: not given
Procedure, shortened: as §2

`CCC(CC)n1cc(C(=O)C(F)F)cn1` gave an IC50 of 0.0367 µM.

Test system: Anopheles gambiae
Experiment: Insecticidal activity against Anopheles gambiae G3 assessed as fumigation mortality at 1000 ng/mL after 24 hrs by mason jar assay
Assay type: functional
Conditions: G3, 24 h
Procedure, shortened: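 Fumigation of adult G3 An. gambiae in a sealed 1 L vessel, with % mortality read after 24 h. Nominal concentration was calculated from the inhibitor mass delivered and the vessel volume.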

First: CNC(=O)Oc1ccccc1OC(C)C [PROPOXUR]
Second: CCC(CC)n1cc(C(=O)C(F)F)cn1
The mortality at 1 µg/mL of the first is lower: 0% for the first, 57% for the second.

Molecule `CCC(CC)n1cc(C(=O)CF)cn1` has a mortality at 1 µg/mL of 8%.

Test system: Anopheles gambiae
Experiment: Insecticidal activity against Anopheles gambiae G3 assessed as torsal contact toxicity by measuring mortality after 24 hrs by filter paper based method
Assay type: functional
Conditions: G3, 24 h
Procedure, shortened: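 Adult susceptible G3 An. gambiae were tested by the WHO treated-paper tarsal contact protocol. Papers were treated with ethanolic compound solutions and dried overnight. Mosquitoes were exposed 1 h and mortality recorded 24 h later.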

`CNC(=O)Oc1ccccc1OC(C)C` [PROPOXUR] showed an LC50 of 32 µg/mL (≈ 153 µM).

Biological target: T2, Acetylcholinesterase
Experiment: Inhibition of recombinant human AChE after 10 mins by Ellman assay
Conditions: not given

`CCC(C)n1cc(C(=O)C(F)(F)F)cn1` (stereo not drawn) and `CCCC(C)n1cc(C(=O)C(F)(F)F)cn1` (stereo not drawn) are within 1.5-fold of each other in IC50: 0.00647 µM for the first, 0.00715 µM for the second.

Compared with `CNC(=O)Oc1ccccc1OC(C)C` [PROPOXUR], `CC(C)(C)c1cccc(C(=O)C(F)F)c1` is 380-fold lower in IC50: 2.3 µM for the first, 0.00605 µM for the second. The second is the more potent here.

Going from `O=C(c1cnn(C2CCCC2)c1)C(F)(F)F` to `CC(C)n1cc(C(=O)C(F)F)cn1`, the IC50 rises from 0.0052 µM to 0.802 µM (150-fold). The first is the more potent here.

Compared with `CC(C)n1cc(C(=O)CF)cn1`, `CCC(CC)n1cc(C(=O)CF)cn1` is lower in IC50: over 10 µM for the first, 5.29 µM for the second. The second is the more potent here.

Compared with `CCC(CC)n1cc(C(=O)C(F)F)cn1`, `CCCC(C)n1cc(C(=O)C(F)F)cn1` (stereo not drawn) is 5.2-fold higher in IC50: 0.0288 µM for the first, 0.149 µM for the second.

With `CC(C)Cn1cc(C(=O)C(F)F)cn1` the IC50 was 9.78 µM.

Test system: Anopheles gambiae
Experiment: Insecticidal activity against Anopheles gambiae G3 assessed as mortality at 50 ng/insect after 24 hrs (reference value: 11 +/- 4%)
Assay type: functional
Conditions: not given

Molecule `CCC(CC)n1cc(C(=O)C(F)F)cn1` has a mortality of 21%.

Biological target: T2, Acetylcholinesterase
Experiment: Inhibition of recombinant human AChE by Ellman assay
Conditions: TDE = time-dependent effect
Procedure, shortened: as §1

In the case of `CCC(C)n1cc(C(=O)C(F)(F)F)cn1` (stereo not drawn), the inhibition is reported as “tde”.
With `CCCC(C)n1cc(C(=O)C(F)(F)F)cn1` (stereo not drawn) the inhibition was “tde”.
For `O=C(c1cnn(C2CCCC2)c1)C(F)(F)F`, the inhibition was “tde”.

Biological target: T1, Acetylcholinesterase
Experiment: Inhibition of recombinant Anopheles gambiae wild type AChE after 10 mins by Ellman assay
Conditions: not given

Compared with `CCC(C)n1cc(C(=O)C(F)(F)F)cn1` (stereo not drawn), `CCCC(C)n1cc(C(=O)C(F)(F)F)cn1` (stereo not drawn) is 1.5-fold higher in IC50: 0.00247 µM for the first, 0.00374 µM for the second.

First: CNC(=O)Oc1ccccc1OC(C)C [PROPOXUR]
Second: CC(C)n1cc(C(=O)C(F)F)cn1
The IC50 of the first is 1.9-fold lower: 0.182 µM for the first, 0.354 µM for the second.

Going from `O=C(c1cnn(C2CCCC2)c1)C(F)(F)F` to `CC(C)Cn1cc(C(=O)C(F)F)cn1`, the IC50 rises from 0.00287 µM to 3 µM (1000-fold). The first is the more potent here.

Compared with `CC(C)n1cc(C(=O)CF)cn1`, `CCC(CC)n1cc(C(=O)CF)cn1` is lower in IC50: over 10 µM for the first, 0.355 µM for the second. The second is the more potent here.

Going from `CCC(CC)n1cc(C(=O)C(F)F)cn1` to `CCCC(C)n1cc(C(=O)C(F)F)cn1` (stereo not drawn), the IC50 rises from 0.00101 µM to 0.0234 µM (23-fold). The first is the more potent here.
